ChEMBL document CHEMBL2346584, “Microwave assisted nano (ZnO-TiO2) catalyzed synthesis of some new 4,5,6,7-tetrahydro-6-((5-substituted-1,3,4-oxadiazol-2-yl)methyl)thieno[2,3-c]pyridine as antimicrobial agents” (2013)
Converted amounts (≈) assume the structure as drawn. The source made the active and inactive calls. The rule behind the calls is not given here.

Key:
Escherichia coli = assay: Antibacterial activity against Escherichia coli NCIM 2256 by agar method; format: functional
How it was run: (§1)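 Read-out was the minimum inhibitory concentration (MIC), determined by the standard agar method. Ciprofloxacin and ampicillin served as reference antibacterial standards.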

Staphylococcus aureus = assay: Antibacterial activity against Staphylococcus aureus NCIM 2901 by agar method; format: functional; how it was run: as §1
Aspergillus niger = assay: Antifungal activity against Aspergillus niger NCIM 1196 by agar method; format: functional
How it was run: (§2)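 MIC values were obtained with the standard agar method, with miconazole as the reference antifungal standard.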

Candida albicans = assay: Antifungal activity against Candida albicans NCIM 3471 by agar method; format: functional; how it was run: as §2
Bacillus subtilis [1] = assay: Antibacterial activity against Bacillus subtilis NCIM 2063 by agar method; format: functional; how it was run: as §1
Pseudomonas aeruginosa [2] = assay: Antibacterial activity against Pseudomonas aeruginosa NCIM 2036 by agar method; format: functional; how it was run: as §1
Pseudomonas aeruginosa [3] = assay: Antibacterial activity against Pseudomonas aeruginosa NCIM 2036 up to 400 ug/ml by agar method; format: functional, organism-based; how it was run: as §1
Bacillus subtilis [4] = assay: Antibacterial activity against Bacillus subtilis NCIM 2063 up to 400 ug/ml by agar method; format: functional, organism-based; how it was run: as §1

SMILES	MIC (Escherichia coli) [µg/mL]	MIC (Staphylococcus aureus) [µg/mL]	MIC (Aspergillus niger) [µg/mL]	MIC (Candida albicans) [µg/mL]	MIC (Bacillus subtilis [1]) [µg/mL]	MIC (Pseudomonas aeruginosa [2]) [µg/mL]	Activity (Pseudomonas aeruginosa [3])	Activity (Bacillus subtilis [4])
O=C(O)c1cn(C2CC2)c2cc(N3CCNCC3)c(F)cc2c1=O [CIPROFLOXACIN]	25 (≈ 75.4 µM)	50 (≈ 151 µM)	–	–	–	–	–	–
Clc1ccccc1-c1nnc(CN2CCc3ccsc3C2)o1	125 (≈ 377 µM)	100 (≈ 301 µM)	140 (≈ 422 µM)	80 (≈ 241 µM)	100 (≈ 301 µM)	200 (≈ 603 µM)	–	–
COc1ccc(-c2nnc(CN3CCc4ccsc4C3)o2)cc1	125 (≈ 382 µM)	100 (≈ 305 µM)	140 (≈ 428 µM)	80 (≈ 244 µM)	125 (≈ 382 µM)	175 (≈ 534 µM)	–	–
Oc1ccc(-c2nnc(CN3CCc4ccsc4C3)o2)cc1	175 (≈ 558 µM)	175 (≈ 558 µM)	140 (≈ 447 µM)	60 (≈ 191 µM)	–	–	inactive	inactive
c1ccc(-c2nnc(CN3CCc4ccsc4C3)o2)nc1	50 (≈ 168 µM)	50 (≈ 168 µM)	60 (≈ 201 µM)	40 (≈ 134 µM)	100 (≈ 335 µM)	150 (≈ 503 µM)	–	–
Clc1cccc(Cl)c1-c1nnc(CN2CCc3ccsc3C2)o1	50 (≈ 137 µM)	50 (≈ 137 µM)	120 (≈ 328 µM)	20 (≈ 54.6 µM)	50 (≈ 137 µM)	100 (≈ 273 µM)	–	–
Oc1ccc(-c2nnc(CN3CCc4ccsc4C3)o2)cc1O	125 (≈ 379 µM)	100 (≈ 304 µM)	100 (≈ 304 µM)	40 (≈ 121 µM)	–	–	inactive	inactive
c1c[nH]c(-c2nnc(CN3CCc4ccsc4C3)o2)c1	50 (≈ 175 µM)	75 (≈ 262 µM)	120 (≈ 419 µM)	60 (≈ 210 µM)	100 (≈ 349 µM)	125 (≈ 437 µM)	–	–
c1ccc(-c2nnc(CN3CCc4ccsc4C3)o2)cc1	150 (≈ 504 µM)	125 (≈ 420 µM)	160 (≈ 538 µM)	80 (≈ 269 µM)	150 (≈ 504 µM)	300 (≈ 1010 µM)	–	–
Fc1ccc(-c2nnc(CN3CCc4ccsc4C3)o2)cc1	25 (≈ 79.3 µM)	25 (≈ 79.3 µM)	60 (≈ 190 µM)	20 (≈ 63.4 µM)	50 (≈ 159 µM)	100 (≈ 317 µM)	–	–
c1csc(-c2nnc(CN3CCc4ccsc4C3)o2)c1	25 (≈ 82.4 µM)	75 (≈ 247 µM)	80 (≈ 264 µM)	40 (≈ 132 µM)	50 (≈ 165 µM)	150 (≈ 494 µM)	–	–
CC1(C)S[C@@H]2[C@H](NC(=O)[C@H](N)c3ccccc3)C(=O)N2[C@H]1C(=O)O [AMPICILLIN]	100 (≈ 286 µM)	250 (≈ 715 µM)	–	–	250 (≈ 715 µM)	100 (≈ 286 µM)	–	–
Clc1ccc(COC(Cn2ccnc2)c2ccc(Cl)cc2Cl)c(Cl)c1 (stereo not given) [MICONAZOLE]	–	–	12.5 (≈ 30 µM)	25 (≈ 60.1 µM)	–	–	–	–
Clc1ccc(-c2nnc(CN3CCc4ccsc4C3)o2)cc1	100 (≈ 301 µM)	75 (≈ 226 µM)	100 (≈ 301 µM)	60 (≈ 181 µM)	100 (≈ 301 µM)	250 (≈ 753 µM)	–	–
Clc1ccc(-c2nnc(CN3CCc4ccsc4C3)o2)c(Cl)c1	50 (≈ 137 µM)	75 (≈ 205 µM)	60 (≈ 164 µM)	20 (≈ 54.6 µM)	75 (≈ 205 µM)	125 (≈ 341 µM)	–	–
